Laboratory results reported in ChEMBL document CHEMBL4130528, “Serotonin Analogues as Inhibitors of Breast Cancer Cell Growth” (ACS Med Chem Lett, 2017).
Activity calls are given as the source filed them. No cut-off for these calls is given here.

Assays:
MDA-MB-231 [1] = assay: Cytotoxicity against human MDA-MB-231 cells assessed as reduction in cell viability by cell titer 96 aqueous one solution based assay; assay type: functional
Procedure, shortened: (§1)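 MDA-MB-231 and MCF-7 breast cancer cells were treated with increasing concentrations of compound. Viability was read by MTS assay, and IC50 values were derived from the concentration–response data.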

MCF7 [2] = assay: Cytotoxicity against human MCF7 cells assessed as reduction in cell viability by cell titer 96 aqueous one solution based assay; assay type: functional; procedure, shortened: as §1
MDA-MB-231 [3] = assay: Inhibition of PI3K/AKT in human MDA-MB-231 cells assessed as reduction in mTOR phosphorylation at Ser2448 up to 10 uM by Western blot analysis; assay type: cell-based
MDA-MB-231 [4] = assay: Cytotoxicity against human MDA-MB-231 cells assessed as reduction in cell viability after 24 to 72 hrs by cell titer 96 aqueous one solution based assay; assay type: functional
Procedure, shortened: (§2)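 Triple-negative breast cancer cells were incubated with compound for 24, 48 or 72 h. Viability was then measured by MTS assay across a concentration series.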

MDA-MB-231 [5] = assay: Inhibition of mTORC1 signaling in human MDA-MB-231 cells assessed as proline accumulation after 7 to 24 hrs by 1H-MRS analysis; assay type: cell-based
Procedure, shortened: (§3)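 MDA-MB-231 cells were treated for 7 or 24 h, and intracellular metabolites were profiled by 1H-MRS. Treated and untreated groups were compared by principal component analysis.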

MDA-MB-231 [6] = assay: Inhibition of mTORC1 signaling in human MDA-MB-231 cells assessed as reduction in S6 phosphorylation at Ser244 at 20 uM after 12 hrs by RPPA analysis; assay type: cell-based
MDA-MB-231 [7] = assay: Inhibition of mTORC1 signaling in human MDA-MB-231 cells assessed as reduction in S6 phosphorylation at Ser235 at 20 uM after 12 hrs by RPPA analysis; assay type: cell-based
MDA-MB-231 [8] = assay: Cytotoxicity against human MDA-MB-231 cells assessed as reduction in cell viability up to 10 uM in serum-free medium by cell titer 96 aqueous one solution based assay; assay type: functional
Procedure, shortened: (§4)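 Viability was measured by MTS after treating triple-negative breast cancer cells in serum-free medium, either alone or with BSA added to the serum-free medium, across a concentration series.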

[9] = biological target: T1, AMP-activated protein kinase, AMPK (Homo sapiens) (UniProt P54646+O43741+P54619+Q9UGJ0+Q9Y478+Q13131+Q9UGI9); assay: Increase in AMPK phosphorylation at T172 in human MCF7 cells at 20 uM after 12 hrs by RPPA analysis; assay type: cell-based
MCF7 [10] = assay: Inhibition of PI3K/AKT in human MCF7 cells assessed as reduction in mTOR phosphorylation at Ser2448 at 20 uM after 12 hrs by RPPA analysis; assay type: cell-based
MDA-MB-231 [11] = assay: Inhibition of mTORC1 signaling in human MDA-MB-231 cells assessed as reduction in S6 phosphorylation at Ser236 at 20 uM after 12 hrs by RPPA analysis; assay type: cell-based
MDA-MB-231 [12] = assay: Inhibition of mTORC1 signaling in human MDA-MB-231 cells assessed as intracellular UDP N-acetylglucosamine accumulation after 7 to 24 hrs by 1H-MRS analysis; assay type: cell-based; procedure, shortened: as §3
MDA-MB-157 [13] = assay: Cytotoxicity against human MDA-MB-157 cells assessed as reduction in cell viability up to 10 uM in serum-free medium by cell titer 96 aqueous one solution based assay; assay type: functional; procedure, shortened: as §4
MDA-MB-157 [14] = assay: Inhibition of PI3K/AKT in human MDA-MB-157 cells assessed as reduction in mTOR phosphorylation at Ser2448 up to 10 uM by Western blot analysis; assay type: cell-based
MDA-MB-231 [15] = assay: Inhibition of mTORC1 signaling in human MDA-MB-231 cells assessed as reduction in p70S6K phosphorylation at Thr389 at 20 uM after 12 hrs by RPPA analysis; assay type: cell-based
[16] = biological target: T1, AMP-activated protein kinase, AMPK (Homo sapiens); assay: Increase in AMPK phosphorylation at T172 in human MDA-MB-231 cells at 20 uM after 12 hrs by RPPA analysis; assay type: cell-based
MDA-MB-157 [17] = assay: Induction of apoptosis in human MDA-MB-157 cells assessed as increase in cleaved PARP level up to 10 uM by Western blot analysis; assay type: functional, cell-based
Procedure, shortened: (§5)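 Cells were treated with a range of compound concentrations. Apoptosis was assessed by Western blot detection of cleaved poly-ADP ribose polymerase (PARP).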

MDA-MB-157 [18] = assay: Induction of apoptosis in human MDA-MB-157 cells assessed as increase in caspase 3/7 activity up to 10 uM by Caspase-Glo 3/7 luciferase-based assay; assay type: functional, cell-based
Procedure, shortened: (§6)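 Cells were treated with a range of compound concentrations. Apoptosis was read as caspase-3/7 activity using a luciferase-based luminescent assay.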

MDA-MB-231 [19] = assay: Induction of apoptosis in human MDA-MB-231 cells assessed as increase in caspase 3/7 activity by Caspase-Glo 3/7 luciferase-based assay; assay type: functional, cell-based; procedure, shortened: as §6
MDA-MB-231 [20] = assay: Inhibition of mTORC1 signaling in human MDA-MB-231 cells assessed as reduction in […] at 10 uM by Western blot analysis; assay type: cell-based
MDA-MB-231 [21] = assay: Inhibition of mTORC1 signaling in human MDA-MB-231 cells assessed as glutamine accumulation after 7 to 24 hrs by 1H-MRS analysis; assay type: cell-based; procedure, shortened: as §3
MDA-MB-231 [22] = assay: Induction of apoptosis in human MDA-MB-231 cells assessed as increase in cleaved PARP level up to 10 uM by Western blot analysis; assay type: functional, cell-based; procedure, shortened: as §5
MDA-MB-231 [23] = assay: Inhibition of mTORC1 signaling in human MDA-MB-231 cells assessed as phenylalanine accumulation after 7 to 24 hrs by 1H-MRS analysis; assay type: cell-based; procedure, shortened: as §3
MDA-MB-231 [24] = assay: Effect on total p70S6K level in human MDA-MB-231 cells at 20 uM after 12 hrs by RPPA analysis; assay type: cell-based; conditions: mda-mb-231, 12 h
MDA-MB-231 [25] = assay: Effect on total S6 level in human MDA-MB-231 cells at 20 uM after 12 hrs by RPPA analysis; assay type: cell-based; conditions: mda-mb-231, 12 h
MDA-MB-231 [26] = assay: Inhibition of mTORC1 signaling in human MDA-MB-231 cells assessed as alanine accumulation after 7 to 24 hrs by 1H-MRS analysis; assay type: cell-based; procedure, shortened: as §3
MDA-MB-231 [27] = assay: Inhibition of mTORC1 signaling in human MDA-MB-231 cells assessed as intracellular UDP-glucose accumulation after 7 to 24 hrs by 1H-MRS analysis; assay type: cell-based; procedure, shortened: as §3
MDA-MB-231 [28] = assay: Inhibition of mTORC1 signaling in human MDA-MB-231 cells assessed as tyrosine accumulation after 7 to 24 hrs by 1H-MRS analysis; assay type: cell-based; procedure, shortened: as §3
MDA-MB-157 [29] = assay: Cytotoxicity against human MDA-MB-157 cells assessed as reduction in cell viability up to 10 uM after 24 to 72 hrs by cell titer 96 aqueous one solution based assay; assay type: functional; procedure, shortened: as §2
MDA-MB-157 [30] = assay: Inhibition of mTORC1 signaling in human MDA-MB-157 cells assessed as reduction in […] at 10 uM by Western blot analysis; assay type: cell-based
MDA-MB-157 [31] = assay: Cytotoxicity against human MDA-MB-157 cells assessed as reduction in cell viability up to 10 uM in presence of bovine serum albumin by cell titer 96 aqueous one solution based assay; assay type: functional; procedure, shortened: as §4
MDA-MB-231 [32] = assay: Inhibition of mTORC1 signaling in human MDA-MB-231 cells assessed as glycine accumulation after 7 to 24 hrs by 1H-MRS analysis; assay type: cell-based; procedure, shortened: as §3
MDA-MB-231 [33] = assay: Inhibition of mTORC1 signaling in human MDA-MB-231 cells assessed as aspartate accumulation after 7 to 24 hrs by 1H-MRS analysis; assay type: cell-based; procedure, shortened: as §3
MDA-MB-231 [34] = assay: Inhibition of PI3K/AKT in human MDA-MB-231 cells assessed as reduction in mTOR phosphorylation at Ser2448 at 20 uM after 12 hrs by RPPA analysis; assay type: cell-based
MDA-MB-231 [35] = assay: Inhibition of mTORC1 signaling in human MDA-MB-231 cells assessed as reduction in S6 phosphorylation at Ser240 at 20 uM after 12 hrs by RPPA analysis; assay type: cell-based
[36] = biological target: T2, Acetyl-CoA carboxylase (Homo sapiens) (UniProt Q13085+O00763); assay: Increase in ACC phosphorylation at Ser79 in human MDA-MB-231 cells at 20 uM after 12 hrs by RPPA analysis; assay type: cell-based
[37] = biological target: T2, Acetyl-CoA carboxylase (Homo sapiens); assay: Increase in ACC phosphorylation at Ser79 in human MCF7 cells at 20 uM after 12 hrs by RPPA analysis; assay type: cell-based

CCCCCCCCOc1ccc2[nH]cc(CCN)c2c1
IC50 (MDA-MB-231 [1]): 7.3 µM | IC50 (MCF7 [2]): 13 µM

CCCCCCCCCOc1ccc2[nH]cc(CCN)c2c1
IC50 (MDA-MB-231 [1]): 4.7 µM | IC50 (MCF7 [2]): 8.8 µM

NCCc1c[nH]c2ccc(OCCCCCCCCCBr)cc12
IC50 (MDA-MB-231 [1]): 10 µM | IC50 (MCF7 [2]): 17 µM

CCCCCCCCCCCCOc1cccc2[nH]cc(CCN)c12
IC50 (MDA-MB-231 [1]): 4.1 µM | IC50 (MCF7 [2]): 5 µM

CCCCCCCCCCCCOc1ccc2[nH]cc(CCN)c2c1.Cl
inhibition (MDA-MB-231 [3]): inactive | Activity (MDA-MB-231 [4]): Active | inhibition (MDA-MB-231 [5]): Active | inhibition (MDA-MB-231 [6]): Active | inhibition (MDA-MB-231 [7]): Active | Activity (MDA-MB-231 [8]): inactive | Activity [9]: Active | inhibition (MCF7 [10]): inactive | inhibition (MDA-MB-231 [11]): Active | inhibition (MDA-MB-231 [12]): Active | Activity (MDA-MB-157 [13]): Active | inhibition (MDA-MB-157 [14]): inactive | inhibition (MDA-MB-231 [15]): Active | Activity [16]: Active | Activity (MDA-MB-157 [17]): Active | Activity (MDA-MB-157 [18]): Active | Activity (MDA-MB-231 [19]): Dose-dependent effect | inhibition (MDA-MB-231 [20]): Active | inhibition (MDA-MB-231 [21]): Active | Activity (MDA-MB-231 [22]): Active | inhibition (MDA-MB-231 [23]): Active | Activity (MDA-MB-231 [24]): Non-Toxic | Activity (MDA-MB-231 [25]): Non-Toxic | inhibition (MDA-MB-231 [26]): Active | inhibition (MDA-MB-231 [27]): Active | inhibition (MDA-MB-231 [28]): Active | Activity (MDA-MB-157 [29]): Active | inhibition (MDA-MB-157 [30]): Active | Activity (MDA-MB-157 [31]): Active | IC50 (MDA-MB-231 [1]): 4.6 µM | inhibition (MDA-MB-231 [32]): Active | IC50 (MCF7 [2]): 5.1 µM | inhibition (MDA-MB-231 [33]): Active | inhibition (MDA-MB-231 [34]): inactive | inhibition (MDA-MB-231 [35]): Active | Activity [36]: Active | Activity [37]: Active

CCCCCCCCCCOc1ccc2[nH]cc(CCN)c2c1
IC50 (MDA-MB-231 [1]): 4.4 µM | IC50 (MCF7 [2]): 9 µM

NCCc1c[nH]c2ccc(OCc3cccc(COc4ccc5[nH]cc(CCN)c5c4)c3)cc12
IC50 (MDA-MB-231 [1]): 18 µM | IC50 (MCF7 [2]): 22 µM

CCCCCCCCCOc1cccc2c(CCN)c[nH]c12
IC50 (MDA-MB-231 [1]): 8 µM | IC50 (MCF7 [2]): 15 µM

CCCCOc1ccc2[nH]cc(CCN)c2c1
IC50 (MDA-MB-231 [1]): 48 µM | IC50 (MCF7 [2]): 45 µM
